This excerpt belongs to a sample that is enriched for hits.
VLA-4 inh – inhibition in a human VLA-4 binding assay | P13612 | VLA-4 expressing cells, ligand binding flow cytometry | inhibition, % (about 7 µM as worked out from the volumes in the protocol) | 330,000 tested, 0.2% active; in the data active means inhibition above about 50%
CHOP UPR activ – apoptotic UPR (CHOP) activation; activation, % at 10 µM; CHO-CHOP luciferase reporter, luminescence; percent of tunicamycin response over DMSO baseline; AID 449763; 330,000 tested, 0.34% active;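 active means at 10 µM dose, activation of 40% or more, normalized to positive control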
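measured by = luciferase luminescence | assay system = CHO-CHOP cells, stable luciferase reporter of PERK-eIF2a-CHOP signalling | amount = 500 reporter cells seeded per well | timing = 6 h compound exposure at 37 °C after overnight seeding | controls = positive tunicamycin 10 µg/mL, negative DMSO alone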
CHOP inhibitor – blocks CHOP induction under ER stress. CHO-K1 CHOP-promoter luciferase, tunicamycin-induced, 15-18 h. inhibition, % at 10 µM. 220,000 tested, 3.8% active;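 active means compounds that reduced the stress-induced luciferase reporter signal by more than about 70% of percent inhibition, limit read from the data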
UPR XBP1 act – activators of adaptive arm of unfolded protein response (XBP1); CHO-XBP1 luciferase reporter, IRE1-XBP1 UPR activation, luminescence; percent of tunicamycin response, DMSO as zero; activation, % at 20 µM; 330,000 tested, 0.33% active;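 active means versus positive control, 20 µM dose yields 30% or more activation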
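incubation = overnight seeding at 37 °C, 6 h compound treatment at 37 °C | assay system = CHO-XBP1 cells stably carrying IRE1-XBP1-driven luciferase reporter | input = 1000 cells per well | detection = luciferase luminescence | dosing = single point, 20 µM final compound, 1% DMSO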
Beta2AR agonist – human beta-2 adrenergic receptor agonism by FAP; P07550; 340,000 tested, 0.43% active; response, % (test concentration not listed); AID 504454; Am2.2-beta2AR cells, FAP receptor internalization, flow cytometry;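 active means response above a set limit, near 3 SD of response in nonfluorescent compounds, cut at about 42% in these data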
Target sequence (P07550 whole entry, looked up): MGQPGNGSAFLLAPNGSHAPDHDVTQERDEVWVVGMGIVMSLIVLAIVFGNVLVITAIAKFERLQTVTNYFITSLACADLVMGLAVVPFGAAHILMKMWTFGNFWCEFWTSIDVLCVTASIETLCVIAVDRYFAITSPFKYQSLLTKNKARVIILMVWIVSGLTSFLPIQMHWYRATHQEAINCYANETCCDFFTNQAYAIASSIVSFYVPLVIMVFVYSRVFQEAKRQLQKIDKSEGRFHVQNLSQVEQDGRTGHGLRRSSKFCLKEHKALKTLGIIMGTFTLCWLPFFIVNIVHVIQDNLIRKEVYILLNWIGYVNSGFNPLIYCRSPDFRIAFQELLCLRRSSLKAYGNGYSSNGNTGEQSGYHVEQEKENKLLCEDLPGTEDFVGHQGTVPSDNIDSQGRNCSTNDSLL
Of the large screens only hits and unclear results are named; the others gave an inactive call.

CCc1ccc(NS(=O)(=O)c2ccc(OC)c(C)c2)cc1	CHOP inhibitor 85
Cn1cc(C2=C(c3ccc(Cl)cc3Cl)C(=O)NC2=O)c2ccccc21	CHOP inhibitor 86.4
CCC(=O)c1ccc(OCC(=O)NCCC2=CCCCC2)c(OC)c1	none (no result: CHOP inhibitor)
O=C(N[C@@H](Cc1ccccc1)C(=O)OCc1ccccc1)c1nc[nH]c1C(=O)N1CCc2ccccc2C1	none
O=C(O)c1cc(N=Nc2c(O)ccc3ccccc23)cc(C(=O)O)c1	none (no result: VLA-4 inh, CHOP UPR activ, UPR XBP1 act)
Clc1ccc(OCc2nc(-c3ccncc3)no2)c(Cl)c1	CHOP inhibitor 83
c1ccc(-c2nc(-n3nc4ccccc4n3)nc3ccccc23)cc1	CHOP inhibitor 74
O=C(Cc1ccccc1)Nc1ccccc1Sc1ccccc1	none
CCOC(=O)c1ccc(CNC(=O)C2CCC(=O)N(CCc3ccccc3)C2)o1 (stereo unspecified)	none (no result: CHOP inhibitor)
CCOC(=O)c1[nH]c2ccccc2c1NC(=O)Nc1ccc(OC)cc1	CHOP inhibitor 87
Cc1cc(C(C)(C)C)oc1C(=O)O	none
Cc1ccccc1NS(=O)(=O)c1ccc(C(=O)N2CCCC(C(F)(F)F)C2)cc1 (stereo unspecified)	none (no result: CHOP inhibitor)
Cc1ccc2c(c1)[nH]c1c(=O)n(CCN3CCNCC3)cnc12	none (no result: VLA-4 inh, CHOP UPR activ, UPR XBP1 act)
COc1ccccc1-c1nnc(NC(=O)c2ccc(S(=O)(=O)N(C)C)cc2)o1	CHOP inhibitor 85.3
CC1=C(C(=O)OCc2ccccc2)C(c2cccnc2)c2c(n(C)c(=O)n(C)c2=O)N1 (stereo unspecified)	CHOP inhibitor 85
O=C(CSc1nc2ccccc2[nH]1)Nc1nc(-c2ccc(Br)cc2)cs1	CHOP inhibitor 77
O=C(NCC1CCN(C(=O)c2c(F)c(F)c(F)c(F)c2F)CC1)c1c(F)c(F)c(F)c(F)c1F	none (no result: CHOP inhibitor)
Clc1cc(Cl)c(OCc2nc(-c3ccccn3)no2)cc1Cl	CHOP inhibitor 96
O=C(/C=C/Nc1ccc(S(=O)(=O)Nc2ncccn2)cc1)c1cccs1	none
Cc1ccc(S(=O)(=O)N(C)C)cc1NC(=O)C(C)OC(=O)c1cc[n+]([O-])cc1 (stereo unspecified)	none (no result: CHOP inhibitor)
Nc1cc(-c2ccc(Br)cc2)nc2cc(-c3ccccc3)nn12	CHOP inhibitor 82
Fc1ccc(C2CCNCC2COc2ccc3c(c2)OCO3)cc1 (stereo unspecified)	none (no result: CHOP inhibitor)
CCCCN(C(=O)c1ccc(S(=O)(=O)N(C)C)cc1)c1ccccc1	none
Cc1ccc(-n2nc(C)c3c(C)c(CCC(=O)NCc4ccccc4)c(C)nc32)cc1	CHOP inhibitor 70.2
Cc1ccc2nc(NC(=O)c3cccc(-c4cc5ccccc5oc4=O)c3)sc2c1	UPR XBP1 act 122 (no result: Beta2AR agonist)
CN(Nc1cccc(Cl)c1)c1cccc(Cl)c1	none (no result: VLA-4 inh, CHOP UPR activ, CHOP inhibitor, UPR XBP1 act)
O=C(/C=C/c1cccc([N+](=O)[O-])c1)c1ccc([N+](=O)[O-])o1	Beta2AR agonist 67 (no result: CHOP UPR activ, CHOP inhibitor, UPR XBP1 act)
COC(=O)C1=C(N)Oc2cc(C)n(CCCn3ccnc3)c(=O)c2C1c1ccc(Cl)cc1 (stereo unspecified)	CHOP inhibitor 76.9
C[C@H](CO)N1C[C@H](C)[C@@H](CN(C)CC2CCCCC2)Oc2c(NC(=O)CCC(F)(F)F)cccc2C1=O	none (no result: CHOP inhibitor)
Cc1ccc(-c2ccccc2)n1-c1ccc(C(=O)O)cc1	none
COc1ccccc1NS(=O)(=O)c1cccc(C(=O)NCC(c2cccs2)N(C)C)c1 (stereo unspecified)	none (no result: VLA-4 inh, CHOP UPR activ, CHOP inhibitor, UPR XBP1 act)
Cc1cc(NC(=O)c2ccc(C)s2)n(-c2nc3ccccc3[nH]2)n1	none
Cc1cc(Cl)c(S(=O)(=O)N2CCCCCC2)cc1OCC(=O)NC1CCCCC1	CHOP inhibitor 92
Cc1ccccc1N=C1NC(=O)/C(=C/c2cccn2C)S1	none
COc1ccccc1C(=O)Nc1ccc2nc3n(c(=O)c2c1)CCCC3	none (no result: CHOP inhibitor)
O=c1c2[nH]c3ccccc3c2ncn1CCN1CCNCC1	CHOP inhibitor 89.4
Cn1nc(-c2ccccn2)nc2c(=O)n(C)c(=O)nc1-2	CHOP inhibitor 107.0, Beta2AR agonist 73.8
CCCCCCCCCCCCCCCCCCOC[C@H](COP(=O)([O-])OCC[N+](C)(C)C)OC	none (no result: VLA-4 inh, CHOP UPR activ, UPR XBP1 act, Beta2AR agonist)
COC(=O)c1cc(NC(=O)Cc2cccs2)cc(C(=O)OC)c1	none (no result: CHOP inhibitor)
CCOP(=O)(OCC)c1nc(-c2cccc3ccccc23)oc1NCc1ccccc1	CHOP inhibitor 77
CCn1c(=O)c(C(=O)NC(C)C)c(O)c2ccccc21	CHOP inhibitor 72
O=C(/C=C/c1ccc(Br)cc1)NC(=S)NNC(=O)c1ccco1	CHOP inhibitor 76.5
Clc1ccc(-c2nnnn2-c2ccc(Cl)cc2)cc1	none
C=CC[C@@H](CC(=O)NCCO)C(=O)N[C@@H](C)COC(=O)[C@@H](CC=C)Cc1ccc(F)cc1	none (no result: CHOP inhibitor)
Cc1cc(S(=O)(=O)NCC(c2ccccc2)c2ccccc2)ccc1-n1cnnn1	CHOP inhibitor 70.1
Cc1ccc(-c2nnc(COC(=O)c3cccs3)o2)cc1	none (no result: CHOP inhibitor)
COc1cc(CC(=O)OCC(=O)c2ccc[nH]2)cc(OC)c1OC	none (no result: CHOP inhibitor)
Cc1nnc(NC(=O)c2sc3ccccc3c2Cl)s1	none
COc1ccccc1-c1nnc(NC(=O)c2ccc(S(=O)(=O)N(C)CC3CCCO3)cc2)o1 (stereo unspecified)	none (no result: CHOP inhibitor)
O=C(Nc1ccc(C(F)(F)F)cc1)c1cc(S(=O)(=O)NCC2COc3ccccc3O2)ccc1F (stereo unspecified)	CHOP inhibitor 82
CCSc1nnc(NC(=O)c2nc(S(=O)(=O)Cc3ccc(F)cc3)ncc2Cl)s1	none (no result: CHOP inhibitor)
CCN(CCNC(=O)C1CCCN(Cc2nc(-c3ccc(OC)cc3)oc2C)C1)c1ccccc1 (stereo unspecified)	none
CCCCN(C(=O)c1ccc(S(=O)(=O)N(C)C)cc1)c1nc2ccccc2s1	CHOP inhibitor 71
Cc1ccc(C(=O)O/N=C(\N)c2ccccc2)c(Cl)c1	CHOP inhibitor 72
CC(=O)N1N=C(c2ccc(Cl)cc2)OC1c1ccc(C(C)C)cc1 (stereo unspecified)	none
CCOC(=O)c1cc(CC)sc1NC(=O)Cc1ccsc1	CHOP inhibitor 75.5
CCOC(=O)N1CCC(NCCNC(=O)c2cccc(F)c2)CC1	none (no result: CHOP inhibitor)
CCc1ccc(-c2nc(CS(=O)CC(=O)NCc3ccccc3)c(C)o2)cc1 (stereo unspecified)	none (no result: CHOP inhibitor)
COc1ccc2cc3c(N)nn(C(=O)Cc4ccccc4OC)c3nc2c1	CHOP inhibitor 81
O=C(Nc1cc2c(oc1=O)CCCC2=O)c1ccccc1	CHOP inhibitor 76
COc1cc2c(cc1OC)C1(CCCC1)C(N)=C2C#N	CHOP inhibitor 70
COC(=O)c1ccc(CNC(=O)Cn2cnc(C(=O)Nc3ccc(C)c(C)c3)n2)cc1	none (no result: VLA-4 inh, CHOP inhibitor)

From PubChem BioAssay
